For series [1], the target named is T1, Peroxisome proliferator-activated receptor gamma (Homo sapiens) (UniProt P37231).
T1 sequence (whole entry): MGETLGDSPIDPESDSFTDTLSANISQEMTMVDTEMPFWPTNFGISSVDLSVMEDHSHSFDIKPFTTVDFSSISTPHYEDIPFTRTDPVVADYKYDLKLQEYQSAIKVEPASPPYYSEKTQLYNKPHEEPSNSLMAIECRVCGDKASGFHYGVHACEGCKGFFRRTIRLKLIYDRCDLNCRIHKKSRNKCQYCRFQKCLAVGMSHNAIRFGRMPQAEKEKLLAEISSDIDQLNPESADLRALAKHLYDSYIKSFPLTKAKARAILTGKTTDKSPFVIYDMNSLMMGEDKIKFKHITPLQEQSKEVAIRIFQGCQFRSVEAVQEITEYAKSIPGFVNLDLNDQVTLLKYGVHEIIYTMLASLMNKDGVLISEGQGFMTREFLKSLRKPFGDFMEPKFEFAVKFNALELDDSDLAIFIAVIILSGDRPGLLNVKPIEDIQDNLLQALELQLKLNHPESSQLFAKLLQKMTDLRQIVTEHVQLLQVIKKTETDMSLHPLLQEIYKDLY
The experiment in a line: Partial agonist activity at Gal4-fused PPARgamma LBD (unknown origin) expressed in HEK293T cells after 14 to 16 hrs by dual-Glo luciferase assay relative to pioglitazone. It is filed as cell-based. In outline:
(§1)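 Gal4 hybrid reporter assay in transiently transfected HEK293T cells. Constructs fuse the yeast Gal4 DNA-binding domain to the human receptor LBD. Firefly luciferase is the reporter. Constitutive renilla luciferase monitors transfection efficiency and toxicity. EC50 and maximal relative activation are reported as mean±S.E.M., n≥3.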

The target of series [2] is T2, Peroxisome proliferator-activated receptor alpha (Homo sapiens, UniProt Q07869).
T2 sequence (Q07869 whole entry): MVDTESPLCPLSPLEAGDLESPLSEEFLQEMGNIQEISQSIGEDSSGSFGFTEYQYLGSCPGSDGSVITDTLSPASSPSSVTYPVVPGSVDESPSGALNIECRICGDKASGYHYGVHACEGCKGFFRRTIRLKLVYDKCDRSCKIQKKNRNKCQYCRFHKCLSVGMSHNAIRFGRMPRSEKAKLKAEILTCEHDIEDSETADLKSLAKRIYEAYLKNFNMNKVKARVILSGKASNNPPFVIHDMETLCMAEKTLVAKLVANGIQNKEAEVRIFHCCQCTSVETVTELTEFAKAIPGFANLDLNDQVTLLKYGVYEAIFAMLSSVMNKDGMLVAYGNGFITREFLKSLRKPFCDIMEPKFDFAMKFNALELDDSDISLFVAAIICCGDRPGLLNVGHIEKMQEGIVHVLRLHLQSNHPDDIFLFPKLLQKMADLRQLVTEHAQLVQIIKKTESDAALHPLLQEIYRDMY
Put plainly: Partial agonist activity at Gal4-fused PPARalpha LBD (unknown origin) expressed in HEK293T cells after 14 to 16 hrs by dual-Glo luciferase assay. Type of series: cell-based. Put shortly:
as §1

The target in series [3] is T3, Peroxisome proliferator-activated receptor alpha (Homo sapiens) (UniProt Q07869).
T3 sequence (whole entry): T2 sequence (Q07869 whole entry)
Put plainly: Partial agonist activity at Gal4-fused PPARalpha LBD (unknown origin) expressed in HEK293T cells after 14 to 16 hrs by dual-Glo luciferase assay relative to GW7647. Type of series: cell-based. Put shortly:
as §1

For series [4], the target named is T4, Peroxisome proliferator-activated receptor gamma (Homo sapiens, UniProt P37231).
T4 sequence (P37231 whole entry): T1 sequence (whole entry)
The experiment in a line: Partial agonist activity at Gal4-fused PPARgamma LBD (unknown origin) expressed in HEK293T cells after 14 to 16 hrs by dual-Glo luciferase assay. It is filed as cell-based. Put shortly:
as §1

Series [5] addresses T5, Peroxisome proliferator-activated receptor delta (Homo sapiens) (UniProt Q03181).
T5 sequence (whole entry): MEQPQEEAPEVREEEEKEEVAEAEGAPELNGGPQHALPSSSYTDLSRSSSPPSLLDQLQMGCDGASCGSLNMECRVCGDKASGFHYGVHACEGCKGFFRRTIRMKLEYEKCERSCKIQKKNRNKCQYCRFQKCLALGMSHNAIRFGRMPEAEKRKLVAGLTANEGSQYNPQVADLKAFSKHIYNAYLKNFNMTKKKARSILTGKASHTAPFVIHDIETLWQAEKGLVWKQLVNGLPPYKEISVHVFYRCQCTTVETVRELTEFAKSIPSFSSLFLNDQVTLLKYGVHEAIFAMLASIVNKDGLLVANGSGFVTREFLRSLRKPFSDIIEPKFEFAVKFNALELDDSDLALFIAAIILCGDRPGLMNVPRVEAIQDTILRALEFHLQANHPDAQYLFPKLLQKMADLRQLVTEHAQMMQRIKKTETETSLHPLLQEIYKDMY
The experiment in a line: Partial agonist activity at Gal4-fused PPARdelta LBD (unknown origin) expressed in HEK293T cells after 14 to 16 hrs by dual-Glo luciferase assay relative to L165041. It is filed as cell-based. In outline: as §1

Series [6] has as its target T6, Peroxisome proliferator-activated receptor delta (Homo sapiens, UniProt Q03181).
T6 sequence (Q03181 whole entry): T5 sequence (whole entry)
Put plainly: Partial agonist activity at Gal4-fused PPARdelta LBD (unknown origin) expressed in HEK293T cells after 14 to 16 hrs by dual-Glo luciferase assay. Type of series: cell-based. In outline:
as §1

In series [7] the target is T5, Peroxisome proliferator-activated receptor delta (Homo sapiens). The experiment in a line: Partial agonist activity at Gal4-fused PPARdelta LBD (unknown origin) expressed in HEK293T cells at 10 uM after 14 to 16 hrs by dual-Glo luciferase assay. It is filed as cell-based.
Series [8] concerns the target T7, RXR alpha/PPAR gamma (Homo sapiens) (UniProt P37231+P19793). Put plainly: Partial agonist activity at 1:1 Gal4-fused PPARgamma LBD/Gal4-fused RXRalpha (unknown origin) expressed in HEK293T cells after 14 to 16 hrs by dual-Glo luciferase assay. Type of series: cell-based. In outline: (§2)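 Gal4-PPARγ hybrid reporter assay in HEK293T cells with Gal4-RXRα co-transfected. Firefly luciferase is the read-out, with constitutive renilla as the transfection and viability control. Efficacy is expressed relative to pioglitazone (1 µM). Activity data are normalized to counter variations in receptor protein amount.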

The target of series [9] is T7, RXR alpha/PPAR gamma (Homo sapiens). Put plainly: Partial agonist activity at 1:2 Gal4-fused PPARgamma LBD/Gal4-fused RXRalpha (unknown origin) expressed in HEK293T cells at 0.1 to 1 uM after 14 to 16 hrs by dual-Glo luciferase assay. It is filed as cell-based. Put shortly:
as §2

Series [10] is described as follows: Effect on recombinant PPARgamma LBD/N-terminal GFP-fused RXRalpha mutant LBD (unknown origin) protein-protein dimerization at 10 uM measured after 2 hrs by HTRF assay. The conditions noted are these: human. Put shortly: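 Cell-free HTRF assay of PPARγ–RXRα dimerization on recombinant proteins.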
Series [11] has as its system PPARgamma/RXR (Homo sapiens). Put plainly: Partial agonist activity at PPARgamma/RXR (unknown origin) expressed in HEK293T cells at 0.1 to 1 uM after 14 to 16 hrs by PPRE1 reporter gene based dual-Glo luciferase assay. The conditions noted are these: HEK-293T.
Series [12] has as its target T1, Peroxisome proliferator-activated receptor gamma (Homo sapiens). The experiment in a line: Partial agonist activity at recombinant N-terminal GFP-fused PPARgamma LBD (unknown origin) assessed as increase in biotinylated-CBP peptide recruitment measured after 2 hrs by HTRF assay. In outline: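 Cell-free HTRF assay of CBP coactivator recruitment to recombinant PPARγ protein.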

The source of these data is ChEMBL document CHEMBL4354876, “A Selective Modulator of Peroxisome Proliferator-Activated Receptor γ with an Unprecedented Binding Mode” (J Med Chem, 2020).

Each structure is given as a SMILES string. Active and inactive are the calls of the source. No cut-off for these calls is given here.

`CCCCCCC(Sc1nc2ccc(NC(=O)c3ccc(C(C)(C)C)cc3)cc2s1)C(=O)O` (centres undefined): the max activation in series [1] is 19%; in [3], 12%; in [5], 22%. Also, the figures for the concentration for a half-maximal effect (EC50) in [2], in [4] and in [6] were 3100 nM, 4300 nM and 6200 nM, respectively.
For `CCCCCCC(Sc1nc2ccc(NCc3ccc(C(F)(F)F)cc3)cc2s1)C(=O)O` (centres undefined), the max activation in series [1] is 39%; in series [3], 59%. For the same molecule, the half-maximal effective concentration (EC50) in [2] is 3100 nM; in [4] it was 1800 nM; in [6], more than 10000 nM.
With `CCCCCCC(Sc1nc2ccc(NS(=O)(=O)c3ccc(C(C)(C)C)cc3)cc2s1)C(=O)O` (centres undefined), the max activation is 30% in series [1] and 17% in series [3]. For the same molecule, the EC50 in series [2] is 900 nM; in series [4], 700 nM. The result in [7] was inactive.
`CCCCCCC(Sc1nc2ccc(NCc3cc(Cl)cc(Cl)c3)cc2s1)C(=O)O` (centres undefined): the max activation in series [1] worked out at 35%; in series [3], 19%; in [5] it was 25%. Moreover, the EC50 in [2] was 3800 nM; in [4], 2900 nM; in series [6] it was 9200 nM.
`CCCCCCC(Sc1nc2ccc(NCc3ccccc3)cc2s1)C(=O)O` (centres undefined): the results for the max activation in series [1], in series [3] and in series [5] were 47%, 28% and 19%, respectively. Also, the EC50 in series [2] was determined as 1000 nM; in [4], 1700 nM; in [6], 6100 nM.
Consider `CCCCCC[C@@H](Sc1nc2ccc(NS(=O)(=O)c3ccc(Cl)cc3Cl)cc2s1)C(=O)O`, for which the max activation in [1] was 101%; in [3], 18%; in series [5], 26%. The outcome in series [8], in series [9] and in series [12] was Active. Further, the EC50 is 430 nM in [2], 1.6 nM in [4], 810 nM in series [6] and 160 nM in series [11]. For the same molecule, the Activity entry in series [10] is reported as “Not Active”.
For `CCCCCCC(Sc1nc2ccc(NCc3cccc(Cl)c3)cc2s1)C(=O)O` (centres undefined), the max activation in series [1] is 47%; in [3], 51%. Also, the EC50 is 1900 nM in series [2] and 1500 nM in series [4]. Moreover, in [7], the result was inactive.
In the same order, the values of `CCCCCCC(Sc1nc2ccc(NS(=O)(=O)c3ccc(-c4ccccc4)cc3)cc2s1)C(=O)O` (centres undefined) are 26%, 23%, 5000 nM, 260 nM and “inactive”.
Taken in the same sequence, the figures for `CCCCCCC(Sc1nc2ccc(NCc3ccc(C(C)(C)C)cc3)cc2s1)C(=O)O` (centres undefined) were 28%, 39%, 4000 nM, 3700 nM and “inactive”.
Taken in the same sequence, the figures for `CCCCCCC(Sc1nc2ccc(NCc3ccc(Cl)cc3)cc2s1)C(=O)O` (centres undefined) were 50%, 37%, 1360 nM, 2400 nM and “inactive”.
Consider `CCCCCCC(Sc1nc2ccc(NC(=O)c3ccccc3)cc2s1)C(=O)O` (centres undefined), for which the max activation in series [1] stood at 43%; in series [3], 31%; in series [5] it was 27%. Besides, the EC50 in [2] was 770 nM; in series [4], 4900 nM; in series [6], 7000 nM.
With `CCCCCCC(Sc1nc2ccc(NCc3ccc4ccccc4c3)cc2s1)C(=O)O` (centres undefined), the max activation in series [1] came to 53%; in [3] it was 32%; in series [5], 23%. In addition, the EC50 turned out to be 4000 nM in series [2], 3000 nM in series [4] and 4300 nM in series [6].
Turning to `CCCCCCC(Sc1nc2ccc(NCc3ccc(-c4ccccc4)cc3)cc2s1)C(=O)O` (centres undefined), the max activation stood at 34% in series [1] and 26% in [3]. Further, the half-maximal effective concentration (EC50) in series [2] was 400 nM; in [4] it was 770 nM; in [6] it was more than 10000 nM.
`CCCCCCC(Sc1nc2ccc(NS(=O)(=O)c3ccc(Cl)cc3)cc2s1)C(=O)O` (centres undefined): the max activation came to 39% in series [1], 16% in series [3] and 21% in [5]. Further, the EC50 in series [2] came to 700 nM; in series [4] it was 50 nM; in series [6], 5300 nM.
Take `CCCCC(Sc1nc2ccc(NC(=O)c3ccc(C(C)(C)C)cc3)cc2s1)C(=O)O` (centres undefined): the results for the max activation in [1] and in series [3] were 7.1% and 11%, respectively. The concentration giving a half-maximal response (EC50) in series [2] was found to be 4400 nM; in series [4], 3700 nM. The outcome in series [7] was inactive.
As for `CCCCCCC(Sc1nc2ccc(NCc3ccc(Cl)c(Cl)c3)cc2s1)C(=O)O` (centres undefined), the max activation in series [1] turned out to be 73%; in [3] it was 26%. The results for the EC50 in series [2], in series [4] and in [6] were 1400 nM, 2800 nM and more than 10000 nM, respectively.
In the case of `CCCCCC[C@H](Sc1nc2ccc(NS(=O)(=O)c3ccc(Cl)cc3Cl)cc2s1)C(=O)O`, the results for the max activation in series [1], in series [3] and in [5] were 75%, 28% and 13%, respectively. Moreover, the EC50 turned out to be 250 nM in series [2], 160 nM in [4] and 400 nM in series [6]. Moreover, in series [10], the Activity result was “Not Active”.
